In brackets after ≈: the same amount, converted by molar mass.
Experiments:
[1] = system: Vero; experiment: Ability to inhibit the Cytopathic effect of HSV-2 in vero cells.; assay type: functional, cell-based; details: Chlorocebus sabaeus
[2] = system: HepG2; experiment: Ability to inhibit the episomal HBV-DNA in 2.2.15 cells.; assay type: functional, cell-based; details: Homo sapiens
[3] = Visual cytotoxicity of stationary MRC-5 cells, median toxic concentration is evaluated by anti HCMV plaque reduction assay performed in MRC-5 cells using the AD169 strain of HCMV; assay type: cell-based, MRC5; details: human, read-out: TC50 (the source's name)
Outline: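 Stationary uninfected MRC-5 cells scored visually for cytotoxicity from 0 (none at 20-fold magnification) to 4 (cell sheet nearly destroyed); median toxic concentration reported.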

[4] = system: Vero; experiment: Ability to inhibit the Cytopathic effect of HSV-1 in vero cells.; assay type: functional, cell-based; details: Chlorocebus sabaeus
[5] = system: MRC5; experiment: Anti HCMV (human cytomegalovirus) activity in MRC-5 cells infected with […] strain of HCMV (plaque reduction assay).; assay type: functional, cell-based
[6] = Anti viral activity against 2.2.15 cells (concentration required to reduce the log phase cell growth by 50%).; assay type: cell-based; details: human, 2.2.15 cells (HepG2-derived); read-out: TC50 (the source's name)
Outline: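 Growing 2.2.15/HepG2 cells at 1.7×10^4/well, subconfluent on collagen-coated plates, given compound dilutions in quadruplicate. Drug medium refreshed every second day. Proliferation read on days 0, 4, 8 and 12; TC50 is the concentration giving 50% inhibition of proliferation after 12 days' exposure. Mean of three or more experiments.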

[7] = system: MRC5; experiment: Plaque reduction performed using the DHPG- resistant D16 strain of HCMV in MRC-5 cell line; assay type: functional, cell-based; details: Homo sapiens
Outline: (§1)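 Plaque reduction in MRC-5 cells, grown in MEM(E) with 10% FBS and passaged 1:2, infected with the DHPG-resistant D16 HCMV strain, a viral polymerase mutant. IC50 is the concentration reducing plaques by 50%, derived from a regression line of inhibition versus log concentration. Ganciclovir served as the positive control.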

[8] = Visual cytotoxicity of […], median toxic concentration is evaluated by plaque reduction assay performed in HFF Cell line Hs 68; assay type: cell-based; details: human
[9] = Visual cytotoxicity of stationary MRC-5 cells, median toxic concentration is evaluated by plaque reduction assay performed in DHPG- resistant D16 strain of HCMV; assay type: cell-based, MRC5; details: human, read-out: TC50 (the source's name)
Outline: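 Uninfected stationary MRC-5 cells were scored by eye for cytotoxicity, from 0 (none visible at 20-fold magnification) to 4 (cell sheet nearly destroyed). The value is the median toxic concentration.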

[10] = system: HFF; experiment: Plaque reduction and cytotoxicity performed in HFF cell line Hs 68; assay type: functional, cell-based; details: Homo sapiens
[11] = Anti viral activity against MRC-5 cells (concentration required to reduce the log phase cell growth by 50%).; assay type: cell-based, MRC5; details: human, read-out: TC50 (the source's name)
Outline: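 Growing MRC-5 cells; growth inhibition measured with the CellTiter 96 aqueous proliferation assay. TC50 is the concentration reducing log-phase cell growth by 50%.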

[12] = Anti viral activity against Vero cells (concentration required to reduce the log phase cell growth by 50%).; assay type: cell-based; details: chlorocebus sabaeus, read-out: TC50 (the source's name)
Outline: (§2)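 Log-phase Vero cells, 5000 cells per assay, exposed to compound for 4 days in quadruplicate. Growth measured by tetrazolium-based (CellTiter 96 aqueous) proliferation read-out; averaged data used to calculate TC50, the concentration reducing cell growth by 50%.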

[13] = system: HFF; experiment: Anti HCMV(human cytomegalovirus) activity in HFF cell line Hs 68 infected with […] strain of HCMV(plaque reduction assay).; assay type: functional, cell-based
Outline: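 HCMV AD169 plaque reduction in diploid human foreskin fibroblast line Hs68, grown in MEM(E) with 10% FBS and passaged 1:2. IC50 is the concentration cutting plaque number by 50%, calculated by linear regression of inhibition against log drug concentration. Values are averages of three or more experiments. Ganciclovir was the positive control.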

[14] = system: HFF; experiment: Anti HCMV(human cytomegalovirus) activity in MRC-5 cells infected with DHPG-resistant D16 strain of HCMV(plaque reduction assay).; assay type: functional, cell-based; outline: as §1
[15] = Anti viral activity against vero cells (concentration required to reduce the log phase cell growth by 50%).; assay type: cell-based; details: chlorocebus sabaeus, read-out: TC50 (the source's name); outline: as §2
[16] = Visual cytotoxicity of […], median toxic concentration is evaluated by anti HCMV plaque reduction assay performed in HFF Cell line Hs 68; assay type: cell-based; details: human, read-out: TC50 (the source's name)
[17] = Visual cytotoxicity of stationary HFF Cell line Hs68, median toxic concentration is evaluated by anti HCMV plaque reduction assay performed in HFF Cell line Hs 68; assay type: cell-based; details: human, read-out: TC50 (the source's name)
Outline: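 Stationary uninfected HFF Hs68 cells scored visually for cytotoxicity from 0 (none at 20-fold magnification) to 4 (cell sheet nearly destroyed); median toxic concentration reported.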

Structure (SMILES)	IC50 [2]	CC50 [3]	IC50 [5]	GI50 [6]	other results
Nc1nc(N)c2ccn(C3OC(CO)CC3F)c2n1 (stereo unspecified)	> 30 µg/mL	> 100 µg/mL	> 100 µg/mL	149 µg/mL (≈ 558 µM)	IC50 [1]: > 100 µg/mL; IC50 [4]: > 100 µg/mL
Nc1nc(Cl)c2ccn([C@@H]3O[C@H](CO)[C@@H](O)[C@@H]3F)c2n1	–	32 µg/mL (≈ 106 µM)	> 100 µg/mL	–	–
NC1=NC(=S)C2C=CN([C@@H]3O[C@H](CO)[C@@H](O)[C@@H]3F)C2=N1 (stereo partly specified)	–	> 50 µg/mL	> 50 µg/mL	–	–
COc1nc(N)nc2c1ccn2[C@@H]1O[C@H](CO)[C@@H](O)[C@@H]1F	–	> 100 µg/mL	> 100 µg/mL	–	–
Nc1nc(N)c2ccn([C@@H]3O[C@H](CO)[C@@H](O)[C@@H]3F)c2n1	0.7 µg/mL (≈ 2.47 µM)	> 100 µg/mL	3.7 µg/mL (≈ 13.1 µM)	630 µg/mL (≈ 2220 µM)	IC50 [1]: 6.3 µg/mL (≈ 22.2 µM); IC50 [7]: 11 µg/mL (≈ 38.8 µM); CC50 [8]: > 1000 µg/mL; CC50 [9]: > 100 µg/mL; IC50 [10]: 3.4 µg/mL (≈ 12 µM); GI50 [11]: 11.4 µg/mL (≈ 40.2 µM); IC50 [4]: 4.1 µg/mL (≈ 14.5 µM); CC50 [12]: 53 µg/mL (≈ 187 µM)
NSc1nc(N)nc2c1ccn2[C@@H]1O[C@H](CO)[C@@H](O)[C@@H]1F	–	> 100 µg/mL	> 100 µg/mL	–	–
Nc1ncc2ccn([C@@H]3O[C@H](CO)[C@@H](O)C3F)c2n1 (stereo partly specified)	–	> 100 µg/mL	16 µg/mL (≈ 59.6 µM)	–	–
Nc1nc([SeH])c2ccn([C@@H]3O[C@H](CO)[C@@H](O)[C@@H]3F)c2n1	–	178 µg/mL (≈ 513 µM)	10 µg/mL (≈ 28.8 µM)	–	–
Nc1nc2c(ccn2[C@@H]2O[C@H](CO)[C@@H](O)[C@@H]2F)c(=O)[nH]1	60 µg/mL (≈ 211 µM)	> 100 µg/mL	51 µg/mL (≈ 179 µM)	> 100 µg/mL	–
Nc1ncc2c(n1)N([C@@H]1O[C@H](CO)[C@@H](O)[C@@H]1F)CC2	–	32 µg/mL (≈ 118 µM)	> 100 µg/mL	–	–
Nc1nc2c(ncn2COC(CO)CO)c(=O)[nH]1 [GANCICLOVIR]	–	> 1000 µg/mL	3.2 µg/mL (≈ 12.5 µM)	–	IC50 [13]: 4.4 µg/mL (≈ 17.2 µM); IC50 [14]: 52 µg/mL (≈ 204 µM); CC50 [15]: 270 µg/mL (≈ 1060 µM); GI50 [11]: > 500 µg/mL; CC50 [16]: > 1000 µg/mL; CC50 [17]: > 1000 µg/mL
Nc1ccn([C@H]2CC[C@@H](CO)O2)c(=O)n1 [ZALCITABINE]	2.1 µg/mL (≈ 9.94 µM)	–	–	64 µg/mL (≈ 303 µM)	–
